Measurements: ChEMBL document CHEMBL4007461, “Synthesis, Antiviral Potency, in Vitro ADMET, and X-ray Structure of Potent CD4 Mimics as Entry Inhibitors That Target the Phe43 Cavity of HIV-1 gp120” (J Med Chem, 2017)
Converted amounts (≈) assume the structure as drawn. The source made the active and inactive calls. The rule behind the calls is not given here.

Key:
[1] = system: Human immunodeficiency virus 1; assay: Antiviral activity against X4 tropic HIV1 HXB2 infected in human TZM-bl cells pretreated with virus for 30 mins followed by 3 days incubation with cells by luciferase reporter gene based single cycle infection assay; format: functional, cell-based
Procedure, shortened: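 TZM-bl cells (1 x 10^4/well) were cultured overnight at 37 °C. HXB2-Env pseudovirus was preincubated 30 min with graded compound concentrations, then added to the cells for 3 days. Cells were washed and lysed, and luciferase was read. IC50 came from percent inhibition.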

[2] = system: TZM; assay: (§1) Cytotoxicity against human TZM-bl cells incubated for 3 days by XTT assay; format: cell-based; details: tzm, 72 h
Procedure, shortened: (§2)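 TZM-bl cells, 1 x 10^4/well, cultured overnight at 37 °C. Compounds added at graded concentrations for three days.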

[3] = system: Human immunodeficiency virus 1; assay: Antiviral activity against HIV1 3B infected in human MT2 cells assessed as inhibition of p24 antigen production pretreated with virus for 30 mins followed by 4 days incubation with cells by sandwich ELISA based multicycle infection assay; format: functional, cell-based
Procedure, shortened: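 MT-2 cells were infected with HIV-1 IIIB at 100 TCID50 and preincubated 30 min with graded compound concentrations. Medium was replaced next day. Supernatants were collected 4 days post-infection, lysed with equal volume 5% Triton X-100, and p24 was measured by sandwich ELISA. IC50 came from percent inhibition of p24.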

[4] = system: MT2; assay: (§3) Cytotoxicity against human MT2 cells incubated for 4 days by XTT assay; format: cell-based; details: mt2, 96 h, 96 h
Procedure, shortened: (§4)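 Run alongside the MT-2 multicycle infection assay. Compound at graded concentrations mixed with an equal volume of MT-2 cells (10^5 cells/ml). Medium replaced next day and culture continued four days.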

[5] = Apparent permeability from basolateral to apical side in human Caco2 cells at 10 uM at pH 7.4 by LC-MS/MS analysis; format: ADME, cell-based; details: Caco-2, pH 7.4
Procedure, shortened: (§5)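 Caco-2 cells, passage 40-60, seeded on Transwell inserts at 1 x 10^5 cells/cm2 and grown 20 days in DMEM. Monolayers equilibrated 40 min in HBSS. Donor: compound at 10 µM final, 1% DMSO, in HBSS pH 7.4 with lucifer yellow as integrity marker. Sampled at 120 min, A-B and B-A, in duplicate, by LC-MS/MS. Papp = (dQ/dt)/(C0 × A); efflux ratio = Papp(B-A)/Papp(A-B).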

[6] = Apparent permeability from apical to basolateral side in human Caco2 cells at 10 uM at pH 7.4 by LC-MS/MS analysis; format: ADME, cell-based; details: Caco-2, pH 7.4; procedure, shortened: as §5
[7] = Inhibition of CYP1A in human liver microsomes using ethoxyresorufin as substrate after 5 mins in presence of NADPH by LC-MS/MS analysis
[8] = Aqueous solubility of the compound at 1 to 100 uM in PBS at pH 7.4 after 2 hrs by turbidimetric analysis; format: physicochemical
Procedure, shortened: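 DMSO stocks diluted 1:100 into phosphate-buffered saline pH 7.4, giving 1, 3, 10, 30 and 100 µM final in 1% DMSO. Seven replicate wells per concentration, incubated 2 h at 37 °C, absorbance read at 620 nm. Solubility taken as the concentration giving absorbance above the 1% DMSO vehicle.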

[9] = system: Human immunodeficiency virus 1; assay: Antiviral activity against HIV1 HXB2 pseudovirus infected in human TZM-bl cells assessed as inhibition of viral entry treated 8 hrs post infection measured after 48 hrs by luciferase reporter gene assay; format: functional, cell-based
Procedure, shortened: (§6)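 TZM-bl cells, 1 x 10^4/well, cultured overnight at 37 °C, then infected with HXB2 Env pseudovirus. Plates spun 30 min at 2090 g at 4 °C, then held 90 min at 37 °C. Unbound virus washed off with PBS and fresh medium added. Compounds given at 10-15 times their IC50 at set times after infection. Cells lysed at 48 h and luciferase read. Two independent experiments, each in triplicate.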

[10] = system: Human immunodeficiency virus 1; assay: Antiviral activity against HIV1 HXB2 pseudovirus infected in human TZM-bl cells assessed as inhibition of viral entry treated 1 hr post infection measured after 48 hrs by luciferase reporter gene assay; format: functional, cell-based; procedure, shortened: as §6
[11] = system: Human immunodeficiency virus 1; assay: Antiviral activity against HIV1 HXB2 pseudovirus infected in human TZM-bl cells assessed as inhibition of viral entry treated 2 to 4 hrs post infection measured after 48 hrs by luciferase reporter gene assay; format: functional, cell-based; procedure, shortened: as §6
[12] = Inhibition of HIV1 HXB2 gp120-mediated cell to cell fusion using human MAGI-CCR5 cells as indicator cells and Env/Tat-expressing HL2/3 cells as effector cells preincubated with MAGI-CCR5 cells for 1 hr followed by HL2/3 cells addition by beta-galactosidase reporter gene assay; details: Human immunodeficiency virus 1, HXB2
[13] = Inhibition of HIV1 reverse transcriptase by colorimetric assay; set-up: species or system Human immunodeficiency virus 1
Procedure, shortened: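 HIV-1 reverse transcriptase activity measured with a commercial colorimetric reverse transcriptase kit, following the maker's instructions.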

[14] = Intrinsic clearance in human liver microsomes assessed per mg protein in presence of NADPH by LC-MS/MS analysis; format: ADME, microsome; details: read-out: CLH
[15] = target: Cytochrome P450 2C9 (Homo sapiens, UniProt P11712); assay: Inhibition of CYP2C9 in human liver microsomes using tolbutamide as substrate after 60 mins in presence of NADPH by LC-MS/MS analysis; format: ADME
Chain of Cytochrome P450 2C9 (P11712 whole entry): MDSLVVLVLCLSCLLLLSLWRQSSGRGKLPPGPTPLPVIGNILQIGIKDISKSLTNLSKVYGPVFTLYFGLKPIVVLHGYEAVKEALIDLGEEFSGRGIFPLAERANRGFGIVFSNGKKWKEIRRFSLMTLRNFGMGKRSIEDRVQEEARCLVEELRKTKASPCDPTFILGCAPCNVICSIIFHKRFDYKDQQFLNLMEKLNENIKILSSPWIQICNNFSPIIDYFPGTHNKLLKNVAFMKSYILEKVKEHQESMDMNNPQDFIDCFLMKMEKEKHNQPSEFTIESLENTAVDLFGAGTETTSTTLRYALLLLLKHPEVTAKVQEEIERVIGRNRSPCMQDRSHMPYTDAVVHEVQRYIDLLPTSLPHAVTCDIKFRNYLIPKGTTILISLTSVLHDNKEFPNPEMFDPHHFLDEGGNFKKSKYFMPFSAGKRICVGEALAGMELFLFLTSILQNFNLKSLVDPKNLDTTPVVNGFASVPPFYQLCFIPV

[16] = system: Human immunodeficiency virus 1; assay: Antiviral activity against ENV pseudotyped CCR5-tropic HIV1 subtype D QD435.100M.ENV.B5; format: functional; details: Human immunodeficiency virus 1, subtype D QD435.100M.ENV.B5
Procedure, shortened: (§7)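 Env-pseudotyped viruses made by co-transfecting HEK293T cells with an Env-deleted pSG3 backbone (8 µg) and an Env-expression plasmid (8 µg). Supernatants were harvested 2 days after transfection, filtered, titered and stored at −80 °C. They were used for single-cycle infection, and IC50 was taken from percent inhibition.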

[17] = Unbound fraction in human plasma at 5 uM by LC-MS/MS based equilibrium dialysis; format: ADME, cell-free
[18] = target: Cytochrome P450 2C19 (Homo sapiens, UniProt P33261); assay: Inhibition of CYP2C19 in human liver microsomes using mephenytoin as substrate after 60 mins in presence of NADPH by LC-MS/MS analysis; format: ADME
Chain of Cytochrome P450 2C19 (P33261 whole entry): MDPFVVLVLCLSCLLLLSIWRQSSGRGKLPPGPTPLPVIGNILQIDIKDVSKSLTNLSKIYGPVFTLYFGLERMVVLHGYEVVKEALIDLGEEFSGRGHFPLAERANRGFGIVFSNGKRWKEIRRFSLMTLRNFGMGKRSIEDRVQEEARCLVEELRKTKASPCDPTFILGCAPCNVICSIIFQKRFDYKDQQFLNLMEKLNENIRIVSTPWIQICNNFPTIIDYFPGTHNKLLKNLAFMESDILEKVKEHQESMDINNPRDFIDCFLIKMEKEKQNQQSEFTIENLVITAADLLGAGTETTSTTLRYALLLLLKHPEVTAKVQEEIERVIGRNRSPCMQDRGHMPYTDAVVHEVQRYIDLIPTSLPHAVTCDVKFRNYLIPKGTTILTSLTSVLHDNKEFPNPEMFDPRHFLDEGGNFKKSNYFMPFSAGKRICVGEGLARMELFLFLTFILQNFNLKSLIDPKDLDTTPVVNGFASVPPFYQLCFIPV

[19] = system: Human immunodeficiency virus 1; assay: Antiviral activity against ENV pseudotyped CCR5-tropic HIV1 subtype D QA013.70I.ENV.M12; format: functional; details: Human immunodeficiency virus 1, subtype D QA013.70I.ENV.M12; procedure, shortened: as §7
[20] = target: Voltage-gated inwardly rectifying potassium channel KCNH2 (Homo sapiens, UniProt Q12809); assay: Inhibition of human ERG expressed in CHO cells by patch clamp electrophysiology assay; format: cell-based
Chain of Voltage-gated inwardly rectifying potassium channel KCNH2 (Q12809 whole entry): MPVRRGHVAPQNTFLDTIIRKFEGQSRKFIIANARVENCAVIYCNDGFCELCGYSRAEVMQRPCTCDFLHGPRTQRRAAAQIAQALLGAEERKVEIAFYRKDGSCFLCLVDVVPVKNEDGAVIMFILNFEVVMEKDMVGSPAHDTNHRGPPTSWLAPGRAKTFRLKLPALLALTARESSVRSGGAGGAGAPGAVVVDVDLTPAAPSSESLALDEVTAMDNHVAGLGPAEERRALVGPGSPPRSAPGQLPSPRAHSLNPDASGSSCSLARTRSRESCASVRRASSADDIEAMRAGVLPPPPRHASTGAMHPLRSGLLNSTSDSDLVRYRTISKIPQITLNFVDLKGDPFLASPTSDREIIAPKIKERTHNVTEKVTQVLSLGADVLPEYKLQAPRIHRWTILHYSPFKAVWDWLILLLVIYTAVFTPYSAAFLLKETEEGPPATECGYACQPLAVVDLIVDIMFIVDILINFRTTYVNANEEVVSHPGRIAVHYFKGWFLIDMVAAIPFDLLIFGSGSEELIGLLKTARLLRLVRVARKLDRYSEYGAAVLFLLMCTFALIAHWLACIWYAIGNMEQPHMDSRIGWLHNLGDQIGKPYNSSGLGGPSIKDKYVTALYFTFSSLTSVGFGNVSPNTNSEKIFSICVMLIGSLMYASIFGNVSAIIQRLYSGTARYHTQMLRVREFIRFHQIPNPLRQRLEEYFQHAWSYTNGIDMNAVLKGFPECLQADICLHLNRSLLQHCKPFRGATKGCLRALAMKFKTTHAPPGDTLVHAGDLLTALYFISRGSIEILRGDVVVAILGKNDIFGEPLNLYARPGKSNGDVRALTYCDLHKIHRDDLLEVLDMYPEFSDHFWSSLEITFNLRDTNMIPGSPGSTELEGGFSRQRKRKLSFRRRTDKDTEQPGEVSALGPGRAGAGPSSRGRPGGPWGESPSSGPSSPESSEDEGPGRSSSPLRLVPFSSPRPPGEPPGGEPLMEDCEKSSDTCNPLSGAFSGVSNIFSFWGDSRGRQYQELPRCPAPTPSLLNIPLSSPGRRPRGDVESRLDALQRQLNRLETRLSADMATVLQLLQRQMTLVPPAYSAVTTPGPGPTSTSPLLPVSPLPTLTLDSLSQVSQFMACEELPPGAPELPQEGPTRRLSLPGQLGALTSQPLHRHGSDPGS

[21] = target: Cytochrome P450 3A4 (Homo sapiens, UniProt P08684); assay: Inhibition of CYP3A4 in human liver microsomes using midazolam as substrate after 5 mins in presence of NADPH by LC-MS/MS analysis; format: ADME
Chain of Cytochrome P450 3A4 (P08684 whole entry): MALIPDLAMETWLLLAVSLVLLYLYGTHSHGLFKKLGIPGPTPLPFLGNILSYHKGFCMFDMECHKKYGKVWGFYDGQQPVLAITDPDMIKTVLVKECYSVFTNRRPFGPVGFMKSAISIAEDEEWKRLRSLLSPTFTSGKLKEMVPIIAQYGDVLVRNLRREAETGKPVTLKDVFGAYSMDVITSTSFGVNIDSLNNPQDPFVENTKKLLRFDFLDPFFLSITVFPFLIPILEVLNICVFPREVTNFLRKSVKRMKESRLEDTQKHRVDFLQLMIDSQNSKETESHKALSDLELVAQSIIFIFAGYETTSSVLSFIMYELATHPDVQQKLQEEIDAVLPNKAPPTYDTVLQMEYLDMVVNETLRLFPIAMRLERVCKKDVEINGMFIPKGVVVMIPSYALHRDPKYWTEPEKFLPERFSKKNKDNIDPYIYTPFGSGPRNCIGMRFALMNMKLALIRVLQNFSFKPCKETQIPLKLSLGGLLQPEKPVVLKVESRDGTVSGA

[22] = as §1; format: cell-based; details: TZM-bl cells; procedure, shortened: as §2
[23] = system: Human immunodeficiency virus 1; assay: Antiviral activity against ENV pseudotyped CCR5-tropic HIV1 subtype C 225925-2, clone 22; format: functional; details: Human immunodeficiency virus 1, subtype C 225925-2, clone 22; procedure, shortened: as §7
[24] = target: Cytochrome P450 2D6 (Homo sapiens, UniProt P10635); assay: Inhibition of CYP2D6 in human liver microsomes using dextromethorphan as substrate after 5 mins in presence of NADPH by LC-MS/MS analysis; format: ADME
Chain of Cytochrome P450 2D6 (P10635 whole entry): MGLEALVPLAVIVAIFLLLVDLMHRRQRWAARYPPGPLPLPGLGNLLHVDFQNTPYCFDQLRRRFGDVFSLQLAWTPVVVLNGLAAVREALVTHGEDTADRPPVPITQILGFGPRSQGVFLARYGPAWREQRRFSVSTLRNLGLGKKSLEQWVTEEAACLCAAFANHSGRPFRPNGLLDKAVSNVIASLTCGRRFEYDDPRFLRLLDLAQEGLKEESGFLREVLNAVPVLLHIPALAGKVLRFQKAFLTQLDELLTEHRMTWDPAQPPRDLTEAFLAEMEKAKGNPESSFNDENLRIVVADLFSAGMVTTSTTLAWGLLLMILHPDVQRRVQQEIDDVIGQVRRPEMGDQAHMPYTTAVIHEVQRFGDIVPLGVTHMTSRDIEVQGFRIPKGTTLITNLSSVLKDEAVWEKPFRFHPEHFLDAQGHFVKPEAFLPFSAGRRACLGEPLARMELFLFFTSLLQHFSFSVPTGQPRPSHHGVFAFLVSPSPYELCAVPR

[25] = Metabolic stability in human liver microsomes assessed as compound remaining at 45 mins in presence of NADPH by LC-MS/MS analysis; format: ADME, microsome; details: read-out: Stability
[26] = as §3; format: cell-based; details: MT2 cells; procedure, shortened: as §4

| SMILES | IC50 [1] [µM] | CC50 [2] [µM] | IC50 [3] [µM] | CC50 [4] [µM] | also measured |
| --- | --- | --- | --- | --- | --- |
| CNCC(NC(=O)c1ccc(-c2ccc(C)c(F)c2)[nH]1)c1nc(C)c(CO)s1 (stereo in doubt; 43B) | 1.6 | 34.2 | 0.95 | 30.6 | – |
| Cc1cc(C(=O)NC(CN)c2nc(C)c(CO)s2)[nH]c1-c1ccc(Cl)cc1 (stereo in doubt; 28A) | – | 22.2 | – | 18 | IC50 ([1]; Human immunodeficiency virus 1, HXB2, TZM-bl): 3.6 µM; IC50 ([3]; Human immunodeficiency virus 1, 3B, MT2): 5.3 µM |
| Cc1cc(-c2ccc(Cl)cc2)[nH]c1C(=O)NC(CN)c1nc(C)c(CO)s1 (stereo in doubt; 27B) | 2.2 | 27.2 | 4.1 | 24.9 | – |
| NCC(NC(=O)c1ccc(-c2ccc(Cl)cc2)[nH]1)c1ncc(CO)s1 (stereo in doubt; 81B) | 0.75 | 37.1 | 1.8 | 34.5 | – |
| Cc1cc(-c2ccc(C(=O)NC(CCN(C)C)c3nc(C)c(CO)s3)[nH]2)ccc1F (stereo in doubt; 69B) | 4.8 | 23.5 | 2.9 | 23.5 | – |
| CNCC(NC(=O)c1ccc(-c2ccc(C)c(F)c2)[nH]1)c1ncc(CO)s1 (stereo in doubt; 87B) | 1 | 27.4 | 0.99 | 28.3 | – |
| Cc1cc(-c2ccc(C(=O)NC(CCN)c3nc(C)c(CO)s3)[nH]2)ccc1F (stereo in doubt; 63B) | 7.8 | 38.2 | 3 | 34.7 | – |
| CNCC(NC(=O)c1ccc(-c2ccc(Cl)c(F)c2)[nH]1)c1ncc(CO)s1 (stereo in doubt; 86B) | 0.95 | 17.3 | 4 | 18.3 | – |
| Cc1nc(C(CCN(C)C)NC(=O)c2ccc(-c3ccc(F)c(Cl)c3)[nH]2)sc1CO (stereo in doubt; 68B) | 1.8 | 22 | 4.4 | 22 | – |
| NCC(NC(=O)c1ccc(-c2ccc(Cl)c(F)c2)[nH]1)c1ncc(CO)s1 (stereo in doubt; 82B) | 0.57 | 33 | 1.2 | 36 | – |
| COc1cnc(-n2cnc(C)n2)c2[nH]cc(C(=O)C(=O)N3CCN(C(=O)c4ccccc4)CC3)c12 | – | – | – | – | Papp B→A at 10 µM [5]: 37.4 ×10⁻⁶ cm/s; Papp A→B at 10 µM [6]: 7.62 ×10⁻⁶ cm/s; IC50 [7]: > 25 µM; solubility kinetic at 2 h [8]: > 100 µM |
| Cc1nnc(C(=O)NC(C)(C)c2nc(C(=O)NCc3ccc(F)cc3)c(O)c(=O)n2C)o1 | – | – | – | – | inhibition [9]: inactive |
| Cc1nc(C(CCN)NC(=O)c2ccc(-c3ccc(F)c(Cl)c3)[nH]2)sc1CO (stereo in doubt; 62B) | 8 | 24.5 | 9.3 | 24.9 | – |
| COc1ccnc2[nH]cc(C(=O)C(=O)N3CCN(C(=O)c4ccccc4)C[C@H]3C)c12 | – | – | – | – | inhibition [10]: Active; inhibition [11]: inactive |
| CNCCC(NC(=O)c1ccc(-c2ccc(F)c(C)c2)[nH]1)c1nc(C)c(CO)s1 (stereo in doubt; 66B) | 4.9 | 36.4 | 5 | 25.3 | – |
| CNCCC(NC(=O)c1ccc(-c2ccc(F)c(Cl)c2)[nH]1)c1nc(C)c(CO)s1 (stereo in doubt; 65B) | 4.6 | 22.3 | 5.7 | 24.2 | – |
| CNCC(NC(=O)c1ccc(-c2cc(F)c(Cl)c(F)c2)[nH]1)c1ncc(CO)s1 (stereo in doubt; 88B) | 0.42 | 13.9 | – | 11.9 | – |
| CC1(C)CC(NC(=O)C(=O)Nc2ccc(Cl)cc2)CC(C)(C)N1 | – | – | – | – | IC50 [12]: 2.9 µM; IC50 [13]: > 300 µM |
| Cc1nc(C(NC(=O)c2ccc(-c3ccc(Cl)cc3)[nH]2)C2CCCCN2)sc1CO (stereo not given) | – | – | – | – | microsomal CLint [14]: < 10 µL/min/mg; IC50 [12]: 6.1 µM; IC50 [15]: > 25 µM; IC50 [16]: 1.4 µM; Papp B→A at 10 µM [5]: 31.3 ×10⁻⁶ cm/s; Papp A→B at 10 µM [6]: 2.31 ×10⁻⁶ cm/s; fraction unbound at 5 µM [17]: 0.114; IC50 [18]: > 25 µM; IC50 [19]: 0.79 µM; IC50 [20]: 3.8 µM; IC50 [7]: > 25 µM; IC50 [21]: > 25 µM; CC50 at 72 h [22]: 23.6 µM; IC50 [23]: 1.1 µM; solubility kinetic at 2 h [8]: 65 µM (≈ 28.9 µg/mL); IC50 [13]: 47 µM; IC50 [24]: > 25 µM; remaining at […] [25]: 84%; CC50 at 96 h [26]: 24.8 µM |
| c1cc(CN2CCCNCCNCCCNCC2)ccc1CN1CCCNCCNCCCNCC1 | – | – | – | – | inhibition [10]: Active; inhibition [11]: inactive |
